From ChEMBL document CHEMBL5357066, “Development of Novel Membrane Disrupting Lipoguanidine Compounds Sensitizing Gram-Negative Bacteria to Antibiotics” (ACS Med Chem Lett, 2024)
Values after ≈ are worked out from the molar mass of the structure shown.

What was measured:
Klebsiella pneumoniae [1] = test: Synergistic antibacterial activity against Klebsiella pneumoniae M6 assessed as fold change in novobiocin MIC at <=0.25 times MIC incubated for overnight by microbroth dilution checkerboard assay relative to novobiocin alone; assay type: functional
Outline: (§1)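 Checkerboard microdilution under MIC conditions (TSB, overnight, 37 °C). Two-fold series of each agent were combined on one plate before bacteria were added, and single-agent MICs were measured on the same plate. FIC = sum of combination MIC/alone MIC for each agent, taken from the most synergistic well. Three independent repeats, mean ± SD. ≤0.5 was taken as strong synergy and 0.5–<1 as weak.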

Escherichia coli [2] = test: Synergistic antibacterial activity against Escherichia coli NCTC 12923 assessed as novobiocin MIC at <=0.25 times MIC incubated for overnight by microbroth dilution checkerboard assay; assay type: functional; outline: as §1
Escherichia coli [3] = test: Antibacterial activity against Escherichia coli NCTC 12923 assessed as bacterial growth inhibition incubated for overnight by microbroth dilution method; assay type: functional
Outline: (§2)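 Broth microdilution in Tryptic Soy Broth. DMSO stocks were diluted in TSB as 2-fold series. Overnight TSB cultures were back-diluted to OD 0.01 and mixed 1:1 with compound. Incubation was overnight at 37 °C. MIC was the lowest concentration without visible growth (<0.1 OD600). DMSO vehicle was checked at equivalent concentrations.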

Pseudomonas aeruginosa [4] = test: Synergistic antibacterial activity against Pseudomonas aeruginosa PAO1 assessed as fold change in novobiocin MIC at <=0.25 times MIC incubated for overnight by microbroth dilution checkerboard assay relative to novobiocin alone; assay type: functional
Outline: (§3)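 Checkerboard microdilution in Tryptic Soy Broth, run like the MIC assay. Overnight TSB cultures were back-diluted to OD 0.01 and added 1:1 to the combined two-fold series of both agents, then incubated overnight at 37 °C. Growth/no-growth was called at <0.1 OD600. MICs alone were read on the same plates. FIC index came from the most synergistic well; three independent repeats, mean ± SD.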

Klebsiella pneumoniae [5] = test: Synergistic antibacterial activity against […] Klebsiella pneumoniae M6 assessed as novobiocin MIC at <=0.25 times MIC incubated for overnight by microbroth dilution checkerboard assay; assay type: functional
Outline: (§4)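 Checkerboard run under the MIC conditions (TSB, overnight, 37 °C). Antibiotic and lipoguanidine 2-fold series were combined on one plate before bacteria were added. Growth/no-growth was scored as for the MIC (<0.1 OD600). Single-agent MICs were measured on the same plates. Three independent repeats were done.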

Escherichia coli [6] = test: Synergistic antibacterial activity against Escherichia coli NCTC 12923 assessed as fold change in novobiocin MIC at <=0.25 times MIC incubated for overnight by microbroth dilution checkerboard assay relative to novobiocin alone; assay type: functional; outline: as §1
Acinetobacter baumannii [7] = test: Synergistic antibacterial activity against Acinetobacter baumannii AYE assessed as rifampicin MIC at <=0.25 times MIC incubated for overnight by microbroth dilution checkerboard assay; assay type: functional; outline: as §1
Klebsiella pneumoniae [8] = test: Synergistic antibacterial activity against […] Klebsiella pneumoniae NCTC 13368 assessed as novobiocin MIC at <=0.25 times MIC incubated for overnight by microbroth dilution checkerboard assay; assay type: functional; outline: as §4
Acinetobacter baumannii [9] = test: Synergistic antibacterial activity against Acinetobacter baumannii AYE assessed as fold change in novobiocin MIC at <=0.25 times MIC incubated for overnight by microbroth dilution checkerboard assay relative to novobiocin alone; assay type: functional; outline: as §1
Klebsiella pneumoniae [10] = test: Synergistic antibacterial activity against […] Klebsiella pneumoniae M6 assessed as rifampicin MIC at <=0.25 times MIC incubated for overnight by microbroth dilution checkerboard assay; assay type: functional; outline: as §4
Acinetobacter baumannii [11] = test: Synergistic antibacterial activity against Acinetobacter baumannii AYE assessed as fold change in rifampicin MIC at <=0.25 times MIC incubated for overnight by microbroth dilution checkerboard assay relative to rifampicin alone; assay type: functional; outline: as §1
Pseudomonas aeruginosa [12] = test: Antibacterial activity against Pseudomonas aeruginosa NCTC 13437 assessed as bacterial growth inhibition incubated for overnight by microbroth dilution method; assay type: functional; outline: as §2
Pseudomonas aeruginosa [13] = test: Synergistic antibacterial activity against Pseudomonas aeruginosa NCTC 13437 assessed as fold change in novobiocin MIC at <=0.25 times MIC incubated for overnight by microbroth dilution checkerboard assay relative to novobiocin alone; assay type: functional; outline: as §1
Pseudomonas aeruginosa [14] = test: Synergistic antibacterial activity against Pseudomonas aeruginosa PAO1 assessed as fold change in rifampicin MIC at <=0.25 times MIC incubated for overnight by microbroth dilution checkerboard assay relative to rifampicin alone; assay type: functional; outline: as §3
Klebsiella pneumoniae [15] = test: Antibacterial activity against ESBL Klebsiella pneumoniae NCTC 13368 assessed as bacterial growth inhibition incubated for overnight by microbroth dilution method
Klebsiella pneumoniae [16] = test: Synergistic antibacterial activity against Klebsiella pneumoniae NCTC 13368 assessed as fold change in novobiocin MIC at <=0.25 times MIC incubated for overnight by microbroth dilution checkerboard assay relative to novobiocin alone; assay type: functional; outline: as §1
Acinetobacter baumannii [17] = test: Synergistic antibacterial activity against Acinetobacter baumannii ATCC 17978 assessed as rifampicin MIC at <=0.25 times MIC incubated for overnight by microbroth dilution checkerboard assay; assay type: functional; outline: as §1
Acinetobacter baumannii [18] = test: Synergistic antibacterial activity against Acinetobacter baumannii ATCC 17978 assessed as fold change in rifampicin MIC at <=0.25 times MIC incubated for overnight by microbroth dilution checkerboard assay relative to rifampicin alone; assay type: functional; outline: as §1
Acinetobacter baumannii [19] = test: Synergistic antibacterial activity against Acinetobacter baumannii AYE assessed as novobiocin MIC at <=0.25 times MIC incubated for overnight by microbroth dilution checkerboard assay; assay type: functional; outline: as §1
Pseudomonas aeruginosa [20] = test: Synergistic antibacterial activity against Pseudomonas aeruginosa PAO1 assessed as rifampicin MIC at <=0.25 times MIC incubated for overnight by microbroth dilution checkerboard assay; assay type: functional; outline: as §3
Klebsiella pneumoniae [21] = test: Antibacterial activity against Klebsiella pneumoniae M6 assessed as bacterial growth inhibition incubated for overnight by microbroth dilution method
Acinetobacter baumannii [22] = test: Antibacterial activity against Acinetobacter baumannii ATCC 17978 assessed as bacterial growth inhibition incubated for overnight by microbroth dilution method; assay type: functional; outline: as §2
Klebsiella pneumoniae [23] = test: Synergistic antibacterial activity against Klebsiella pneumoniae NCTC 13368 assessed as fold change in rifampicin MIC at <=0.25 times MIC incubated for overnight by microbroth dilution checkerboard assay relative to rifampicin alone; assay type: functional; outline: as §4
Pseudomonas aeruginosa [24] = test: Synergistic antibacterial activity against Pseudomonas aeruginosa NCTC 13437 assessed as rifampicin MIC at <=0.25 times MIC incubated for overnight by microbroth dilution checkerboard assay; assay type: functional; outline: as §3
Escherichia coli [25] = test: Synergistic antibacterial activity against Escherichia coli NCTC 12923 assessed as fold change in rifampicin MIC at <=0.25 times MIC incubated for overnight by microbroth dilution checkerboard assay relative to rifampicin alone; assay type: functional; outline: as §1
Pseudomonas aeruginosa [26] = test: Synergistic antibacterial activity against Pseudomonas aeruginosa PAO1 assessed as novobiocin MIC at <=0.25 times MIC incubated for overnight by microbroth dilution checkerboard assay; assay type: functional; outline: as §3
Pseudomonas aeruginosa [27] = test: Synergistic antibacterial activity against Pseudomonas aeruginosa NCTC 13437 assessed as fold change in rifampicin MIC at <=0.25 times MIC incubated for overnight by microbroth dilution checkerboard assay relative to rifampicin alone; assay type: functional; outline: as §3
Acinetobacter baumannii [28] = test: Synergistic antibacterial activity against Acinetobacter baumannii ATCC 17978 assessed as novobiocin MIC at <=0.25 times MIC incubated for overnight by microbroth dilution checkerboard assay; assay type: functional; outline: as §1
Escherichia coli [29] = test: Synergistic antibacterial activity against Escherichia coli NCTC 12923 assessed as rifampicin MIC at <=0.25 times MIC incubated for overnight by microbroth dilution checkerboard assay; assay type: functional; outline: as §1
Klebsiella pneumoniae [30] = test: Synergistic antibacterial activity against Klebsiella pneumoniae NCTC 13368 assessed as rifampicin MIC at <=0.25 times MIC incubated for overnight by microbroth dilution checkerboard assay; assay type: functional; outline: as §1
Erythrocyte = test: Hemolytic activity in human Red blood cells at 512 microg/ml measured after 1 hrs by absorbance based assay; assay type: toxicity, cell-based; conditions: dose 512 µg/ml
Outline: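 Titrations in PBS were incubated with freshly collected human red blood cells for 1 h at 37 °C. Controls were 0.1% Triton-X-100 (full lysis) and PBS alone (no lysis). After centrifugation, supernatant OD550 was read. % haemolysis = (AP−AB)/(AC−AB)×100. Data are means and standard error of three biological replicates.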

Pseudomonas aeruginosa [31] = test: Antibacterial activity against Pseudomonas aeruginosa PAO1 assessed as bacterial growth inhibition incubated for overnight by microbroth dilution method; assay type: functional; outline: as §2
Pseudomonas aeruginosa [32] = test: Synergistic antibacterial activity against Pseudomonas aeruginosa NCTC 13437 assessed as novobiocin MIC at <=0.25 times MIC incubated for overnight by microbroth dilution checkerboard assay; assay type: functional; outline: as §3
Acinetobacter baumannii [33] = test: Antibacterial activity against Acinetobacter baumannii AYE assessed as bacterial growth inhibition incubated for overnight by microbroth dilution method; assay type: functional; outline: as §2
Acinetobacter baumannii [34] = test: Synergistic antibacterial activity against Acinetobacter baumannii ATCC 17978 assessed as fold change in novobiocin MIC at <=0.25 times MIC incubated for overnight by microbroth dilution checkerboard assay relative to novobiocin alone; assay type: functional; outline: as §1

For `CCCCCCCCCCNC(=N)NCCCCNC(=N)N`, the “fold change (FC)” value (Klebsiella pneumoniae [1]) was “>=4”, the MIC (Escherichia coli [2]) was 2 µg/mL and the MIC (Escherichia coli [3]) was 64 µg/mL (≈ 205 µM). The “fold change (FC)” value (Pseudomonas aeruginosa [4]) was “>=4”, the MIC (Klebsiella pneumoniae [5]) was 1 µg/mL and the “fold change (FC)” value (Escherichia coli [6]) was “>=4”. The MIC (Acinetobacter baumannii [7]) was at most 0.125 µg/mL, the MIC (Klebsiella pneumoniae [8]) was 8 µg/mL and the “fold change (FC)” value (Acinetobacter baumannii [9]) was “>=4”. For the same compound, the MIC (Klebsiella pneumoniae [10]) was at most 0.125 µg/mL, the “fold change (FC)” value (Acinetobacter baumannii [11]) was “>=4” and the MIC (Pseudomonas aeruginosa [12]) was over 128 µg/mL. The “fold change (FC)” value (Pseudomonas aeruginosa [13]) was “>=4”, the “fold change (FC)” value (Pseudomonas aeruginosa [14]) was “>=4” and the MIC (Klebsiella pneumoniae [15]) was over 128 µg/mL. The “fold change (FC)” value (Klebsiella pneumoniae [16]) was “>=4”, the MIC (Acinetobacter baumannii [17]) was at most 0.125 µg/mL and the “fold change (FC)” value (Acinetobacter baumannii [18]) was “>=4”. The MIC (Acinetobacter baumannii [19]) was 0.125 µg/mL, the MIC (Pseudomonas aeruginosa [20]) was 2 µg/mL and the MIC (Klebsiella pneumoniae [21]) was over 128 µg/mL. The MIC (Acinetobacter baumannii [22]) was over 128 µg/mL, the “fold change (FC)” value (Klebsiella pneumoniae [23]) was “>=4” and the MIC (Pseudomonas aeruginosa [24]) was at most 0.125 µg/mL. For the same compound, the “fold change (FC)” value (Escherichia coli [25]) was “>=4”, the MIC (Pseudomonas aeruginosa [26]) was 4 µg/mL and the “fold change (FC)” value (Pseudomonas aeruginosa [27]) was “>=4”. It also gave an MIC (Acinetobacter baumannii [28]) of 0.125 µg/mL, an MIC (Escherichia coli [29]) of at most 0.125 µg/mL and an MIC (Klebsiella pneumoniae [30]) of at most 0.125 µg/mL. The Activity (Erythrocyte) was “Toxic”, the MIC (Pseudomonas aeruginosa [31]) was 64 µg/mL (≈ 205 µM) and the MIC (Pseudomonas aeruginosa [32]) was 4 µg/mL. For the same compound, the MIC (Acinetobacter baumannii [33]) was over 128 µg/mL and the “fold change (FC)” value (Acinetobacter baumannii [34]) was “>=4”.
